Source: ChEMBL document CHEMBL1909531, “Mitochondrial respiration inhibitors suppress protein translation and hypoxic signaling via the hyperphosphorylation and inactivation of translation initiation factor eIF2α and elongation factor eEF2” (J Nat Prod, 2011)
Calls of active or inactive are those of the source. The calls are words filed in the database; no cut-off is given here.

How the values were obtained:
[1] = molecular target: Serine/threonine-protein kinase mTOR (Homo sapiens) (UniProt P42345); experiment: Inhibition of mTOR in human MDA-MB-231 cells assessed as eEF2 hyperphosphorylation on Ser 56 at 1 to 10 uM after 30 mins by Western blotting; assay type: cell-based
Procedure, shortened: (§1)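 Cells seeded at 0.8 × 10^6 per well, exposed 30 min at 37 °C, 5% CO2, in DMEM/F12 with 5% FBS. Lysed in modified RIPA (pH 7.6) with protease and phosphatase inhibitors; 40 µg protein run on 4–20% gels, nitrocellulose transfer. Phospho-specific and total eIF2α/eEF2 primaries at 1:1,000, HRP anti-rabbit at 1:2000, chemiluminescence on film.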

[2] = molecular target: T1, Hypoxia inducible factors; HIF-1-alpha, HIF-2-alpha (Homo sapiens, UniProt Q16665+Q99814); experiment: Inhibition of HIF1-mediated induction of Glut-1 mRNA expression in human T47D cells at 3 uM after 16 hrs by RT-PCR analysis under normoxic condition; assay type: cell-based
T47D [3] = experiment: Inhibition of 1, 10-phenanthroline-induced HIF1alpha protein accumulation in human T47D cells at 3 uM after 4 hrs by Western blot analysis; assay type: functional, cell-based
T47D [4] = experiment: Reduction in ATP level in human T47D cells after 72 hrs by HPLC-UV analysis; assay type: functional, cell-based
Procedure, shortened: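 5 × 10^5 cells per well seeded in DMEM/F12 with 10% FBS. After 24 h, half the medium replaced with serum-free DMEM/F12 containing compound. After exposure, cells washed in cold DPBS and extracted with cold 0.4 M perchloric acid, then neutralized with K2CO3. ATP quantified by reversed-phase C18 HPLC-UV using 50 mM potassium phosphate pH 6.0/MeOH at 0.7 mL/min.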

T47D [5] = experiment: Inhibition of 1, 10-phenanthroline-induced HIF1beta protein accumulation in human T47D cells at 3 uM after 4 hrs by Western blot analysis; assay type: functional, cell-based
[6] = molecular target: Serine/threonine-protein kinase mTOR (Homo sapiens) (UniProt P42345); experiment: Inhibition of mTOR-mediated eIF4E phosphorylation on Ser 209 in human MDA-MB-231 cells at 1 to 10 uM after 30 mins by Western blotting; assay type: cell-based
[7] = molecular target: Serine/threonine-protein kinase mTOR (Homo sapiens) (UniProt P42345); experiment: Inhibition of mTOR in human T47D cells assessed as eIF2alpha hyperphosphorylation on Ser 51 at 1 to 10 uM after 30 mins by Western blotting; assay type: cell-based; procedure, shortened: as §1
[8] = molecular target: T1, Hypoxia inducible factors; HIF-1-alpha, HIF-2-alpha; experiment: Inhibition of hypoxia-induced HIF1 activation in human T47D cells after 16 hrs by HRE3-TK-luciferase reporter gene assay; assay type: cell-based
Procedure, shortened: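 T47D cells carrying the pHRE3-TK-Luc reporter, grown in DMEM/F12 with 10% FBS; HIF-1 induced by hypoxia (1% O2). Activity reported as % inhibition of the induced control, calculated as [1 − (treated/control)] × 100.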

[9] = molecular target: T1, Hypoxia inducible factors; HIF-1-alpha, HIF-2-alpha; experiment: Inhibition of HIF1-mediated induction of secreted VEGF protein in human T47D cells at 3 uM after 16 hrs by ELISA under normoxic condition; assay type: cell-based
T47D [10] = experiment: Inhibition of HIF1alpha protein accumulation under hypoxic condition in human T47D cells at 3 uM after 4 hrs by Western blot analysis; assay type: functional, cell-based
[11] = molecular target: T1, Hypoxia inducible factors; HIF-1-alpha, HIF-2-alpha; experiment: Inhibition of HIF1-mediated induction of cellular VEGF protein in human T47D cells at 3 uM after 16 hrs by ELISA under normoxic condition; assay type: cell-based
[12] = molecular target: Serine/threonine-protein kinase mTOR (Homo sapiens) (UniProt P42345); experiment: Inhibition of mTOR-mediated 4E-BP1 phosphorylation on Thr 37/46 in human MDA-MB-231 cells at 1 to 10 uM after 30 mins by Western blotting; assay type: cell-based

Structure (SMILES): CC(C)CC(=O)O[C@@H]1CC[C@]2(C)[C@H]3CC[C@]45C[C@]4(CC[C@@H]5[C@@H]4C[C@H]([C@@H]5OC5(C)C)OC4O)[C@]3(C)[C@H](O)C[C@H]2C1(C)C (some centres not stated) [SKIMMIAREPIN A]
- Activity [1]: Dose-dependent effect
- inhibition [2]: inactive
- inhibition (T47D [3]): inactive
- Activity (T47D [4]): Dose-dependent effect
- inhibition (T47D [5]): inactive
- inhibition [6]: inactive
- inhibition [7]: Dose-dependent effect
- IC50 [8]: 63 nM
- inhibition [9]: inactive
- inhibition (T47D [10]): Active
- inhibition [11]: inactive
- inhibition [12]: inactive
